Results as given in ChEMBL document CHEMBL3593221, “Design, synthesis and preliminary biological evaluation of indoline-2,3-dione derivatives as novel HDAC inhibitors” (Bioorg Med Chem, 2015).

Key:
[1] = biological target: Histone deacetylase (HDAC1 and HDAC2) (Homo sapiens, UniProt Q13547+Q92769); assay: Inhibition of HDAC1/2 in human HeLa cell nuclear extract using Boc-Lys (acetyl)-AMC as substrate preincubated for 30 mins before substrate addition measured after 20 mins by UV-vis spectrophotometer analysis; type: cell-based
PC-3 = assay: Antiproliferative activity against human PC3 cells after 48 hrs by MTT assay; type: functional, cell-based; conditions: PC-3, 48 h
MDA-MB-231 = assay: Antiproliferative activity against human MDA-MB-231 cells after 48 hrs by MTT assay; type: functional, cell-based; conditions: MDA-MB-231, 48 h
K562 = assay: Antiproliferative activity against human K562 cells after 48 hrs by MTT assay; type: functional, cell-based; conditions: K562, 48 h
U-937 = assay: Antiproliferative activity against human U937 cells after 48 hrs by MTT assay; type: functional, cell-based; conditions: U-937, 48 h
[2] = Antiproliferative activity against human H7402 cells after 48 hrs by MTT assay; type: functional, cell-based; conditions: H7402, 48 h
In short: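 Cells kept in RPMI1640 with 10% FBS at 37 °C, 5% CO2. Seeded 5000 per well and allowed at least 4 h to settle, then exposed to a range of compound concentrations for 48 h. 1% MTT solution added for 4 h, formazan dissolved in DMSO over 15 min, OD read at 570 nm. Values are the mean of three experiments.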

MCF7 = assay: Antiproliferative activity against human MCF7 cells after 48 hrs by MTT assay; type: functional, cell-based; conditions: MCF7, 48 h
HeLa = assay: Antiproliferative activity against human HeLa cells after 48 hrs by MTT assay; type: functional, cell-based
HEL = assay: Antiproliferative activity against human HEL cells after 48 hrs by MTT assay; type: functional, cell-based
[3] = Antiproliferative activity against human KG1 cells after 48 hrs by MTT assay; type: functional, cell-based; conditions: KG-1, 48 h
[4] = Antiproliferative activity against human ES2 cells after 48 hrs by MTT assay; type: functional, cell-based; conditions: ES-2, 48 h
HCT-116 = assay: Antiproliferative activity against human HCT116 cells after 48 hrs by MTT assay; type: functional, cell-based; conditions: HCT-116, 48 h
[5] = Antiproliferative activity against human 3AO cells after 48 hrs by MTT assay; type: functional, cell-based
Histone deacetylase 1 = Histone deacetylase 1 (Homo sapiens, UniProt Q13547); assay: Inhibition of HDAC1 (unknown origin) using Boc-Lys (acetyl)-AMC as substrate preincubated for 30 mins before substrate addition measured after 20 mins by UV-vis spectrophotometer analysis
Histone deacetylase 1, sequence (Q13547 whole entry): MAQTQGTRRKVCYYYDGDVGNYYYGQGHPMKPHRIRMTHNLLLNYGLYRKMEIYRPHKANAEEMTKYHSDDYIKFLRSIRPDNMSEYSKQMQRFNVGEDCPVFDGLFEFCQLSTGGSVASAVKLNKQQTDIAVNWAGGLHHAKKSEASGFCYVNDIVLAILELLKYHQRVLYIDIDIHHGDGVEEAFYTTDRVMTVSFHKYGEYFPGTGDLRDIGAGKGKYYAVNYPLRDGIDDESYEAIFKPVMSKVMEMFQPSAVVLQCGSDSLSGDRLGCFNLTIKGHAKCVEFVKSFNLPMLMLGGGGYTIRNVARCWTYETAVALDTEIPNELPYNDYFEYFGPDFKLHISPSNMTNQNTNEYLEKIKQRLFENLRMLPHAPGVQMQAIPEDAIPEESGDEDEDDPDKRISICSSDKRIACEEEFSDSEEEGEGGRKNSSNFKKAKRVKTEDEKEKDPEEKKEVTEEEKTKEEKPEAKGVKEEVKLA

Histone deacetylase 3 = Histone deacetylase 3 (Homo sapiens, UniProt O15379); assay: Inhibition of HDAC3 (unknown origin) using Boc-Lys (acetyl)-AMC as substrate preincubated for 30 mins before substrate addition measured after 20 mins by UV-vis spectrophotometer analysis
Histone deacetylase 3, sequence (O15379 whole entry): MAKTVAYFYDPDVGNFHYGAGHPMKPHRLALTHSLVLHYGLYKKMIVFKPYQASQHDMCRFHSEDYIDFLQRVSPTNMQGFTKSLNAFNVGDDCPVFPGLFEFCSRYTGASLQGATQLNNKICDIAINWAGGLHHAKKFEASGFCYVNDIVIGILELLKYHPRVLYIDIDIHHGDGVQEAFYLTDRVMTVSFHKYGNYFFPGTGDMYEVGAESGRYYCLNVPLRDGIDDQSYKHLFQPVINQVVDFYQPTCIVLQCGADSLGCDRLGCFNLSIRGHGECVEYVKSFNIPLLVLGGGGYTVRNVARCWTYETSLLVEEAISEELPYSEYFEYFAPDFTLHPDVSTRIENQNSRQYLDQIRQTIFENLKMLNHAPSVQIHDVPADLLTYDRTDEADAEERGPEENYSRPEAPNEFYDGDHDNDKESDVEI

[6] = biological target: T1, Protein deacetylase HDAC6 (Homo sapiens, UniProt Q9UBN7); assay: Inhibition of HDAC6 (unknown origin) using Boc-Lys (acetyl)-AMC as substrate preincubated for 30 mins before substrate addition measured after 20 mins by UV-vis spectrophotometer analysis
T1 sequence (Q9UBN7 whole entry): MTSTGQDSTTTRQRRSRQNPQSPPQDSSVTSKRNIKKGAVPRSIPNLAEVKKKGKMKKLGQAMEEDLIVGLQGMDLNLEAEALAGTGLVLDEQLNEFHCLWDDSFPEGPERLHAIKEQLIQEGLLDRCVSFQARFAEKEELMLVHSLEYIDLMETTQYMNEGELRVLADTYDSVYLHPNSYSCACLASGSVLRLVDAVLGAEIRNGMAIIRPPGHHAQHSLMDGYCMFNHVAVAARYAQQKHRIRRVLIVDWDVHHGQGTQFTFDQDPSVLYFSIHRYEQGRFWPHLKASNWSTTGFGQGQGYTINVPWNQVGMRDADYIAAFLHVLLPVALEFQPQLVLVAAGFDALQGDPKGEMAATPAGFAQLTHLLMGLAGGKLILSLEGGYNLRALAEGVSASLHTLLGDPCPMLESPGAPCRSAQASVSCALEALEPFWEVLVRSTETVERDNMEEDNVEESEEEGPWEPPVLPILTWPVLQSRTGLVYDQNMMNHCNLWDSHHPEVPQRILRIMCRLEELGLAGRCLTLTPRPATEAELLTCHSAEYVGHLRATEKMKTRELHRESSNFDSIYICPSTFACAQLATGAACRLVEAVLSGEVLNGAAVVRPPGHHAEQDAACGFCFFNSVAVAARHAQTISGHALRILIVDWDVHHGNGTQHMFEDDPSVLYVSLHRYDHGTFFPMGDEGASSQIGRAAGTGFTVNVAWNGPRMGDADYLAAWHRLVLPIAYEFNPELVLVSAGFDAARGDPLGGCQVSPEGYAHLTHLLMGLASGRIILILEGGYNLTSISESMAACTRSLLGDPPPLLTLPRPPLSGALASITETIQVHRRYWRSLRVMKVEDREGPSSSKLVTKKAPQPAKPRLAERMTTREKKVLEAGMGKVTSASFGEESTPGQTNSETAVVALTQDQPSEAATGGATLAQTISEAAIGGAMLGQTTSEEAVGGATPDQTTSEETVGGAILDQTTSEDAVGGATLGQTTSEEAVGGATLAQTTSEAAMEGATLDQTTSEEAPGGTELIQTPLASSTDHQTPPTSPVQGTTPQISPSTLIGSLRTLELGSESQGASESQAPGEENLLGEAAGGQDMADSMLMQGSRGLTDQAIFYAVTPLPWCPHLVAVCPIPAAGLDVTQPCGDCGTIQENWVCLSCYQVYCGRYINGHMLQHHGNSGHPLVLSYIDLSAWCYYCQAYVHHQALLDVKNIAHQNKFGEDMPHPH

[7] = Antitumor activity against human H7402 cells xenografted in mouse assessed as tumor increment ratio at 60 mg/kg/day, po for 16 days relative to control; type: functional
In short: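 Male athymic nude mice, 4-6 weeks old, inoculated subcutaneously in the right axilla with 6.88×10^7 H7402 cells. After 8 days, at about 140 mm³ mean tumor volume, mice were randomized to groups of seven. Daily gavage for 16 days; controls received an equal volume of PBS. Tumors were measured by caliper every three days, V=ab²/2. T/C% = treated RTV/control RTV, where RTV = Vt/V0. Two-tailed t test.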

Mus musculus [8] = assay: Toxicity in human H7402 cells xenografted mouse assessed as change in body weight at 60 mg/kg/day, po for 16 days; type: organism-based; conditions: in vivo, 384 h
In short: (§1)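 H7402 subcutaneous xenograft in male athymic nude mice, seven per group, started once tumors reached about 140 mm³. Compound given daily by gavage for 16 days; controls received an equal volume of PBS. Body weight recorded every three days, and toxicity monitored during treatment.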

Mus musculus [9] = assay: Toxicity in human H7402 cells xenografted mouse assessed as change in toxic effect at 60 mg/kg/day, po for 16 days; type: organism-based; conditions: in vivo, 384 h; in short: as §1

Row | SMILES | IC50 [1] [µM] | IC50 (PC-3) [µM] | IC50 (MDA-MB-231) [µM] | IC50 (K562) [µM] | IC50 (U-937) [µM] | IC50 [2] [µM] | IC50 (MCF7) [µM] | IC50 (HeLa) [µM] | IC50 (HEL) [µM] | IC50 [3] [µM] | IC50 [4] [µM] | IC50 (HCT-116) [µM] | IC50 [5] [µM] | further results
1 | O=C(CNC(=O)CN1C(=O)C2(OCCO2)c2cc(Br)ccc21)NO | > 50 | – | – | – | – | – | – | – | – | – | – | – | – | –
2 | O=C(CCCNC(=O)CN1C(=O)C2(OCCO2)c2cc(Br)ccc21)NO | 0.92 | – | – | – | – | – | – | – | – | – | – | – | – | –
3 | O=C(CCCCCNC(=O)CN1C(=O)C2(OCCO2)c2cc(Br)ccc21)NO | 0.67 | – | – | – | – | – | – | – | – | – | – | – | – | –
4 | O=C(/C=C/c1ccc(NC(=O)CN2C(=O)C3(OCCO3)c3cc(Br)ccc32)cc1)NO | 0.22 | – | – | – | – | – | – | – | – | – | – | – | – | –
5 | O=C(CN1C(=O)C2(OCCO2)c2cc(F)ccc21)Nc1ccc(C(=O)NO)cc1 | 0.19 | – | – | – | – | – | – | – | – | – | – | – | – | –
6 | O=C(CN1C(=O)C2(OCCO2)c2cc(Cl)ccc21)Nc1ccc(C(=O)NO)cc1 | 0.37 | – | – | – | – | – | – | – | – | – | – | – | – | –
7 | O=C(CN1C(=O)C2(OCCO2)c2cc(Br)ccc21)Nc1ccc(C(=O)NO)cc1 | 0.12 | – | – | – | – | – | – | – | – | – | – | – | – | –
8 | O=C(CN1C(=O)C2(OCCO2)c2ccccc21)Nc1ccc(C(=O)NO)cc1 | 0.31 | – | – | – | – | – | – | – | – | – | – | – | – | –
9 | Cc1ccc2c(c1)C1(OCCO1)C(=O)N2CC(=O)Nc1ccc(C(=O)NO)cc1 | 0.28 | – | – | – | – | – | – | – | – | – | – | – | – | –
10 | O=C(CN1C(=O)C2(OCCO2)c2cc([N+](=O)[O-])ccc21)Nc1ccc(C(=O)NO)cc1 | > 50 | – | – | – | – | – | – | – | – | – | – | – | – | –
11 | O=C(CN1C(=O)C2(OCCCO2)c2cc(Cl)ccc21)Nc1ccc(C(=O)NO)cc1 | 0.0344 | 21.9 | 57.1 | 5.32 | 2.09 | 4.64 | 28.4 | 11.3 | 1.25 | 9.19 | 10.1 | 41.9 | 12.3 | –
12 | O=C(CN1C(=O)C2(OCCCCO2)c2cc(Cl)ccc21)Nc1ccc(C(=O)NO)cc1 | 0.0373 | 11.6 | 36.4 | 7.23 | 1.49 | 5.34 | 25 | 36.1 | 1.29 | 10.1 | 25.3 | 42.4 | 23.6 | –
13 | O=C(CN1C(=O)C2(OCCCO2)c2cc(Br)ccc21)Nc1ccc(C(=O)NO)cc1 | 0.013 | 11 | 44.7 | 1.94 | 0.4 | 1.37 | 8.58 | 12.1 | 0.56 | 5.4 | 16.1 | 60.1 | 18.3 | –
14 | O=C(CN1C(=O)C2(OCCCCO2)c2cc(Br)ccc21)Nc1ccc(C(=O)NO)cc1 | 0.0216 | 17.7 | 24.1 | 3.91 | 0.66 | 0.75 | 6.13 | > 50 | 0.64 | 5.49 | 3.6 | 80.2 | 27.2 | –
15 | O=C(CCN1C(=O)C2(OCCCO2)c2cc(Br)ccc21)Nc1ccc(C(=O)NO)cc1 | 0.01013 | 1.91 | 101 | 0.18 | 0.14 | 5.33 | 52.6 | 2.79 | 0.33 | 0.32 | 2.8 | 1.26 | 3.25 | IC50 (Histone deacetylase 1): 0.201 µM; IC50 (Histone deacetylase 3): 0.025 µM; IC50 [6]: 0.126 µM; T/C [7]: 62.5%; Activity (Mus musculus [8]): Non-toxic; Activity (Mus musculus [9]): Non-toxic
16 | O=C(CCCN1C(=O)C2(OCCCO2)c2cc(Br)ccc21)Nc1ccc(C(=O)NO)cc1 | 0.0194 | 7.93 | 126 | 0.39 | 0.22 | 0.58 | 13.7 | 22.2 | 0.34 | 0.42 | 6.02 | 1.1 | 21.4 | –
17 | COC(=O)c1ccc(NC(=O)CN2C(=O)C3(OCCCO3)c3cc(Br)ccc32)cc1 | > 50 | – | – | – | – | – | – | – | – | – | – | – | – | –
18 | O=C(CN1C(=O)C2(OCCCO2)c2cc(Br)ccc21)Nc1ccc(C(=O)O)cc1 | > 50 | – | – | – | – | – | – | – | – | – | – | – | – | –
19 | Nc1ccccc1NC(=O)c1ccc(NC(=O)CN2C(=O)C3(OCCCO3)c3cc(Br)ccc32)cc1 | 0.31 | 4.43 | 82.7 | 0.44 | 1.08 | 1.95 | 5.23 | 26.6 | – | 5.92 | 6.49 | 0.64 | 9.71 | –
